# Source: PubChem BioAssay
# A selection: hits, their analogues and other compounds. The true share with any hit is near 2.3%.
# Beta cell apopt: inhibitors of cytokine-induced beta cell apoptosis, primary screen, luminescence. INS-1E cytokine-induced death, ATP luminescence, 48 h; percent of positive-control rescue, neutral wells zero. protection from apoptosis, % (no concentration beside the values). 0.8% of 300,000 active;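 active = Every replicate reaches about 75%, or at least half do and their mean reaches it too, limit read from the data; inconclusive = At least half of replicates reach the limit but their mean does not; inactive = Under half of replicates reach the limit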;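 note: higher means more ATP so stronger rescue from cytokine killing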
# HIF activator: HIF pathway transcriptional activators, primary screen, cell-based, U2OS HRE-luciferase, luminescence. activation, % at 7.5 µM (by protocol). AID 1910, 2009. U2OS HRE-luciferase reporter; normalized: DMSO 0%, desferrioxamine 100%. 0.32% of 300,000 active;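 active = mean activation of at least 10% of the iron chelator positive control signal, with at least half of replicates also reaching 10%; inconclusive = mean and replicate majority disagree about reaching 10%; inactive = mean and most replicates under 10%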
# T cruzi inh: inhibitors of intracellular T. cruzi growth, primary screen, luminescence, NIH3T3 host cells. T. cruzi beta-gal in NIH3T3, 90 h. 1.4% of 300,000 active. inhibition, % (no concentration beside the values). AID 1885, 2009;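 active = mean inhibition across valid replicates above about 55%, limit read from the data; inconclusive = mean below that limit but half or more replicates reach it; inactive = mean below it, under half of replicates reach it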;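 note: signal also drops with host cell toxicity which is not excluded here; higher percent means less beta-gal luminescence so fewer parasites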
#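 System: Mouse NIH/3T3 fibroblasts infected with β-gal-expressing T. cruzi Tulahuen C4 | Quantity: NIH/3T3 cells, 5,000 per well | Reagent: 5000 reporter trypomastigotes per well | Dosing: Compound pinned at 50 nL/well, DMSO | Schedule: 3 h host attachment, then at least 90 h co-culture | Detection: GalScreen luminescence, 60 min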
# KLF5 inhibitor: KLF5 expression inhibitors, primary screen, DLD-1 cells, luminescence | AID 1700, 2009 | inhibition, % at 5 µM | DLD-1 KLF5 promoter-luciferase reporter | 0.23% of 290,000 active;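 active = inhibition above a per-plate limit of that plate's mean compound inhibition plus 3 SD, cut at about 60% in these data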;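 note: higher means less KLF5 promoter-driven luciferase light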
# Bfl-1 A1 inh: caspase 3/7 activation in MEF A1-2A-BIM cells, primary screen, A1 inhibitor project, cell-based, luminescence, HTS. Caspase-Glo 3/7 luminescence, 3 h; percent of clofoctol response, vehicle zero. caspase activation, % (test concentration not listed). 0.066% of 330,000 active. AID 2462, 2010;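 active = over half of replicate activation scores above 10%, or exactly half above 10 with the replicate mean above 10; inconclusive = replicate mean below 10 yet half the replicates above 10; inactive = over half of replicates below 10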
# Numbers stand for hits; – = inactive; ? = inconclusive; · = not tested or not shown.
SMILES,Beta cell apopt,HIF activator,T cruzi inh,KLF5 inhibitor,Bfl-1 A1 inh
Clc1cccc(CNc2nc(-c3cccnc3)nc3ccccc23)c1,·,–,62.7,–,·
Cc1c(Cl)ccc2c(C(=O)Nc3cc(C(C)(C)C)on3)cc(-c3ccccn3)nc12,·,–,61,–,–
Oc1c(N=NC(=S)Nc2ccccc2F)c2ccccc2n1Cc1ccc(Cl)cc1,–,–,61,–,–
CCOC(=O)C1=C(C)NC2=C(C(=O)c3ccccc32)C1c1ccc([N+](=O)[O-])o1 (stereo unspecified),–,–,58.3,–,–
Cc1cc(C(=O)CCl)c(C)n1Cc1ccco1,–,–,80,–,–
ClC1=C(Cl)C(Cl)=C(Cl)C1=C/C=C/c1ccccc1,116.3,–,62.9,–,–
Cc1nc2nc(NC(=O)c3ccco3)nn2c(C)c1Cl,–,–,–,–,–
Cc1sc2ncnc(N3CCC(C(=O)N(C)CC(=O)Nc4ccc(Cl)c(C(F)(F)F)c4)CC3)c2c1C,·,–,58,·,–
CC(C)(C)n1nnnc1C(c1cccc(C#N)c1)N1CCCc2ccccc21 (stereo unspecified),–,–,–,–,–
CC(=O)NCCc1csc(-c2ccccc2)n1,–,–,–,–,–
O=C(COc1ccccc1)N/N=C/c1cc2c(cc1[N+](=O)[O-])OCO2,–,–,–,–,–
COc1ccc(C2CC(C)(c3ccc(OC)cc3OC)Nc3ccccc3N2)c(OC)c1 (stereo unspecified),–,–,73,–,–
Cn1c(=O)[nH]c(=O)c2c1nc([N+](=O)[O-])n2Cc1ccccc1,98,–,–,–,–
Cc1ccc(C)c(NC(=O)CCC(=O)NNS(=O)(=O)c2ccc(Cl)cc2)c1,–,·,·,·,–
O=C(CCNS(=O)(=O)c1ccc(Br)s1)NC1CCCC1,–,–,–,–,–
O=C(CCNS(=O)(=O)c1ccc(Br)s1)Nc1ccc(Cl)cc1,–,–,58.1,–,–
CC(=O)NC(c1cc(Cl)c2cccnc2c1O)C1CC1 (stereo unspecified),87,·,·,·,–
COC(=O)C1CCN(C(=O)c2cc(-c3ccc(Cl)s3)nc3ccccc23)CC1,101,·,·,·,–
Cc1ccc(/C=N/NC(=O)c2ccc(Br)o2)s1,–,9.9,–,–,–
Cc1ccc(NC(=O)CSc2ncccn2)cc1S(=O)(=O)N1CCCCC1,–,–,–,·,–
Cc1cc(C)c2nc(N3CCCC(C(=O)NC4CCCC4)C3)sc2c1 (stereo unspecified),·,–,–,–,–
CC1(S(=O)(=O)O)CC(=O)c2ccccc2C1=O (stereo unspecified),–,–,–,–,–
CCN1CCN(C2=C(NS(=O)(=O)c3ccccc3)C(=O)c3ccccc3C2=O)CC1,82,–,–,–,–
CCOC(=O)C1CCN(C(c2cccnc2)c2c(NC(=O)c3ccco3)sc(C)c2C)CC1 (stereo unspecified),–,–,65,–,–
CC(C)C(=O)c1cn(CC(=O)NCc2ccco2)c2ccccc12,–,–,–,–,–
SMILES,Beta cell apopt,HIF activator,T cruzi inh,KLF5 inhibitor,Bfl-1 A1 inh
Cc1c(C(=O)Nc2ccc(Cl)cc2)c2ccccn2c1CCc1ccncc1,–,–,63.1,–,–
COc1ccc(N/C=C2/Sc3ccccc3NC2=O)cc1,–,–,67.9,–,–
CC(C)(C)c1ccc(/C=C/C(=O)c2ccc(NC3=NCCCS3)cc2)cc1,–,–,57.5,–,–
CSCCC(NC(=O)c1ccccc1Cl)C(=O)Nc1ccc(C)c(S(=O)(=O)N2CCOCC2)c1 (stereo unspecified),–,–,–,·,–
Cc1ccc2sc(N(CCCN(C)C)C(=O)CN3C(=O)c4ccccc4C3=O)nc2c1C,–,–,57.6,–,–
CN1/C(=C\C=C(/C#N)C(=O)Nc2ccccc2F)C(C)(C)c2ccccc21,–,–,–,–,–
O=S(=O)(Nc1cccc(-c2ccc3nncn3n2)c1)c1cccc(F)c1,–,–,–,·,–
CC(=O)NC(c1cc(Cl)c2cccnc2c1O)C(C)C (stereo unspecified),103,·,·,·,–
Cc1cc(C(=O)Nc2ccc(C)c(S(=O)(=O)N3CCOCC3)c2)c(C)o1,–,–,–,–,–
COc1ccc(CCNS(=O)(=O)c2ccc(N3CCCC3=O)cc2)cc1,–,–,–,–,–
COc1ccc(-c2cc(C#N)nc(Cl)n2)cc1,–,–,–,–,–
Cc1cccc(CS(=O)(=O)c2ncc(CO)n2C)c1,–,–,–,–,–
O=C(NCCc1csc(-c2cccc(F)c2)n1)c1ccco1,–,16,–,–,–
CCN(CC(=O)Nc1c(F)cccc1F)C(=O)/C=C/c1ccc(C)cc1,–,·,·,·,12
CCOc1ccc(-c2cnc(NCc3cccc4ccccc34)n2CCOC)cc1,–,–,72.0,–,–
CC(C)COc1cccc(C(=O)NNC(=O)C2COc3ccccc3O2)c1 (stereo unspecified),–,26,–,–,–
COc1ccc(C(=O)CC(Nc2ccc([N+](=O)[O-])cc2)c2ccc(Cl)cc2)cc1 (stereo unspecified),–,–,64,–,–
CC(C)(C)c1ccc(S(=O)(=O)/N=C2\C=C(NS(=O)(=O)c3ccccc3)C(=O)c3ccccc32)cc1,–,–,–,–,–
CCCCN(C(=O)C1CC(=O)N(Cc2ccc(C)cc2)C1)c1c(N)n(CC(C)C)c(=O)[nH]c1=O (stereo unspecified),–,–,–,–,–
COc1ccccc1NS(=O)(=O)c1cc(NC(=O)c2cccs2)ccc1N1CCCC1,–,–,–,–,–
CCOc1ccc(C(=O)C(CCC(CN(C)C)C(=O)c2ccc(OCC)cc2)CN(C)C)cc1 (stereo unspecified),·,–,–,–,·
Cc1cccc(N(C(=O)C(F)(F)F)C(C(=O)NC2CCCCC2)c2cccs2)c1 (stereo unspecified),·,–,58.6,–,–
CCC1Nc2ncnc(N3CCN(c4ccccc4)CC3)c2N(Cc2ccc(Br)cc2)C1=O (stereo unspecified),–,–,58,·,–
CN(C)CC(CCC(CN(C)C)C(=O)c1ccccc1)C(=O)c1ccccc1 (stereo unspecified),·,–,71,91,·
COCCn1c(=NC(=O)c2ccc(S(=O)(=O)N3CCCc4ccccc43)cc2)sc2cc(S(C)(=O)=O)ccc21,–,105,–,–,–
COc1ccccc1NS(=O)(=O)c1cccc(NS(=O)(=O)c2ccc(Cl)c(C(=O)O)c2)c1,–,·,·,·,–
CC(C)CC(=O)C1=C(O)C(=O)N(Cc2ccccc2)C1c1ccccc1 (stereo unspecified),–,–,–,–,–
O=C(Cc1ccc([N+](=O)[O-])cc1)Nc1cc(C(F)(F)F)cc(C(F)(F)F)c1,–,–,70,–,–
N#Cc1ccccc1NC(=O)COC(=O)/C=C/c1cn(-c2ccccc2)nc1-c1ccc(Cl)cc1,·,·,·,–,·
CCC1CCCCN1S(=O)(=O)c1ccc(NC(=O)c2nc(S(C)(=O)=O)ncc2Cl)cc1 (stereo unspecified),108,·,–,–,11
